High-throughput results from PubChem.
RORa inhibitor: inhibitors of orphan receptor RORA, primary screen, cell-based, luminescence. AID 561, 2006. actives 0.43% (n = 65,000). Nuclear receptor ROR-alpha (Homo sapiens), P35398. inhibition, % at 10 µM. CHO-K1 Gal4-RORA LBD luciferase reporter;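 active = inhibition above the mean of all tested compounds plus 3 SD, cut at about 52% in these data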;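 also: 0% = RORA-transfected cells with DMSO and 100% = mock-transfected cells lacking RORA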
Target sequence (P35398 whole entry, looked up, the tested form may be a part): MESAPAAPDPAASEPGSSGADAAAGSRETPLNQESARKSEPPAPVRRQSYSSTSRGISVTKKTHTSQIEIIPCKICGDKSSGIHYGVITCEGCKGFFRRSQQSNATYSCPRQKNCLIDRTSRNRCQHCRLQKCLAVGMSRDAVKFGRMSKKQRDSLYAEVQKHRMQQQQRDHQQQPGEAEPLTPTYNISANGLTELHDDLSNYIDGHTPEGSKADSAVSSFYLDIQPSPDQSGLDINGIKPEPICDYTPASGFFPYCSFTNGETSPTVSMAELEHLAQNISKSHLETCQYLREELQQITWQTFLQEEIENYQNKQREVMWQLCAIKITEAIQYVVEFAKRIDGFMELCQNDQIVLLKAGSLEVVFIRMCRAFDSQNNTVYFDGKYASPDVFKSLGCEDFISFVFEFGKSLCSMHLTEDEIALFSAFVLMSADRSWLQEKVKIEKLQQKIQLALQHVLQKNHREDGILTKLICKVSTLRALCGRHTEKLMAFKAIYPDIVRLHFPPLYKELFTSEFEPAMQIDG
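System: transiently transfected CHO-K1 cells, Gal4-DBD/human RORA-LBD fusion plus 5xGal4-luciferase reporter. Doses: one dose of 10 µM final. Timing: 20 h compound treatment, 37 °C. Measured by: luminescence. Evaluation: % inhibition of basal luciferase versus +RORA/-RORA DMSO controls. Benchmarks: mock-transfected cells as 100%, +RORA DMSO cells as 0%. Replicates: single test per compound.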
* marks the source's active call; other numbers are inactive results. The full list was thinned out, with hits kept by preference.

SMILES | RORa inhibitor
COc1ccc(-c2nnc(SCC(=O)NC(C)C)n2CC2CCCO2)cc1OC (configuration not stated) | -15.2
O=C1C2C3C=CC(C3)C2C(=O)N1c1ccc(-c2nc3ccccc3o2)cc1 (configuration not stated) | -72.8
Cn1c(=O)cc(OCCCC(=O)NCc2ccc3c(c2)OCO3)c2ccccc21 | 7.7
Cc1oc(-c2ccccc2F)nc1CN1CCC(C(=O)NCc2cccs2)CC1 | -1.0
COc1ccc(-c2nsc3c(N4CCN(S(=O)(=O)c5ccccc5)CC4)ncnc23)cc1 | 14.0
CC(C)[C@H](NC(=O)[C@@H]1CSCN1C(=O)OC(C)(C)C)C(=O)NCC1CCC(C(=O)O)CC1 (some centres not stated) | 1.0
O=C(c1ccc(Br)cc1)C1CCc2occc2C1=O (configuration not stated) | 0.5
O=C(O)c1cccc(N2CCCC2)c1 | 2.7
O=C(Nc1ccccc1)OCc1ccccn1 | -60.5
c1ccc(-c2nnc(N3CCN(c4ccccn4)CC3)c3ccccc23)cc1 | -5.4
CCOC(=O)c1c(C)nc(-c2ccccc2)nc1N | -51.1
c1nc(N2CCN(Cc3ccc4c(c3)OCO4)CC2)c2[nH]cnc2n1 | 22.5
Cc1ccc2nc(C(F)(F)F)c(C#N)c(N)c2c1 | 57.2*
CCOC(=O)c1sc2nc(NC(=O)c3cccs3)sc2c1C | -60.1
COCc1nc(-c2ccc(-c3ccc(OC)cc3)nc2OC)no1 | -49.3
O=S(=O)(c1ccc(S(=O)(=O)N2CCCC2)cc1)N1CCCCCC1 | -10.3
CCOC(=O)c1cnc(=O)[nH]c1C | 2.7
CN(CC(=O)NC1CCCCC1)S(=O)(=O)c1cccc2nsnc12 | 0.7
Cc1cc(NC(=O)CSc2ncnc3ccccc23)no1 | -3.3
O=c1c2ccccc2nc2sc3ccccc3n12 | -60.4
N#CC(C#N)=c1ccc2c(c1)NC1(CCCCC1)N=2 | 58.1*
CCC1CCCCN1C(=O)CSc1nc(N)c(NC(=O)c2ccc(OC)c(OC)c2)c(=O)[nH]1 (configuration not stated) | 19.5
CN(C)c1ccc(-c2nn3c(-c4ccccc4Cl)nnc3s2)cc1 | 11.5
O=C(NC(Cc1ccccc1)c1nc2ccccc2[nH]1)C1CC(=O)N(c2ccc3c(c2)OCCO3)C1 (configuration not stated) | 8.5
COc1cccc(C2/C(=C(/O)c3ccccc3)C(=O)C(=O)N2CCCC(=O)O)c1 (configuration not stated) | 5.9
SMILES | RORa inhibitor
Cn1c(=O)c2c3c(sc2n2c(SCC(=O)c4ccc(Cl)cc4)nnc12)COC(C)(C)C3 | 6.7
CCOC(=O)C1CCN(c2ncnc3c2cnn3-c2ccc(Cl)cc2)CC1 | 66.5*
CCOc1ccc(OCc2ccc(C(=O)OCc3ccccn3)o2)cc1 | 57.9*
COc1ccc(S(=O)(=O)CCC(=O)NC2CCCCC2)cc1 | 6.1
CCc1ccc(-c2nc(CN3CCCC(C(=O)NCCc4ccc(OC)c(OC)c4)C3)c(C)o2)cc1 (configuration not stated) | -10.8
COc1cc(OC)cc(-c2nnc(SCC(=O)N(Cc3ccccc3)C(C)(C)C)o2)c1 | 13.1
c1ccc2c(c1)CCN(c1nc3cc4c(cc3s1)OCCO4)C2 | 63.6*
OC1CCCCC1Sc1nc2ccccc2s1 (configuration not stated) | -30.0
Cc1ccc(-c2ccc(=O)n(CC(=O)Nc3cccc(C(=O)N4CCN(C)CC4)c3)n2)cc1 | 9.0
Cc1cc(C)nc(SC2=CS(=O)(=O)c3ccccc32)n1 | 64.9*
CSCCC(NC=C1C(=O)OC(C)(C)OC1=O)C(=O)O (configuration not stated) | 9.2
Cc1cc(NC(=O)CCCOc2ccc(Cl)cc2Cl)no1 | 5.6
CN(C)CCCN1C(=O)C(O)=C(C(=O)c2cccs2)C1c1ccccn1 (configuration not stated) | 0.2
CN(C)c1nc(N)nc(Cn2ccnc2)n1 | 21.2
Cc1ccnc(NC(=O)CCCOc2cc(=O)n(C)c3ccccc23)c1 | 56.7*
C=CCn1c(COc2ccccc2)nnc1SCC(=O)Nc1ccc(S(N)(=O)=O)cc1 | 7.9
O=S(=O)(c1ccc2c(c1)C(=NO)c1cc(S(=O)(=O)N3CCCCC3)ccc1-2)N1CCCCC1 | 65.8*
CCOc1ccc(-c2noc(CCC(=O)O)n2)cc1 | 53.9*
COC(=O)c1cc(Br)c(=O)n(-c2ccc(OC)cc2)c1 | -8.5
Cc1noc(/C=C/N(C)C)c1S(=O)(=O)N1CCc2ccccc21 | 2.8
O=C(O)c1ccccc1C(=O)Nc1ccccn1 | 11.6
Cc1ccnc2nc(C(=O)N3CCN(S(=O)(=O)c4ccccc4)CC3)nn12 | -13.7
Cn1nnnc1Sc1nc(-c2cccnc2)nc2ccccc12 | 0.7
COc1cccc2c1C(=O)c1c(O)c3c(c(O)c1C2=O)C[C@@](O)(C(=O)CO)C[C@@H]3O[C@H]1C[C@H](N)[C@H](O)[C@H](C)O1 | 63.0*
Cn1c(SCC(N)=O)nnc1C1CCN(C(=O)NCc2ccccc2)CC1 | -13.0
SMILES | RORa inhibitor
O=C(Nc1ccc2nc3n(c(=O)c2c1)CCCCC3)c1ccccn1 | -54.4
CCCNc1nc2c(c(=O)n(C)c(=O)n2C)n1Cc1cccc(C)c1 | 55.2*
CCOC(=O)c1c(NC(=O)CSc2nnnn2C)sc(CC)c1C | -3.3
Cc1nnc(Sc2nc(Sc3nnc(C)s3)nc(N3CCN(C)CC3)n2)s1 | 93.4*
COc1ccc(OC(C)C(=O)N2CCc3ccccc3C2)cc1 (configuration not stated) | 15.0
Cc1oc(-c2ccc3c(c2)OCCO3)cc1C(=O)NC(CCC(=O)O)C(=O)O (configuration not stated) | -1.0
CCCCn1c(SCC(=O)N2CCN(c3ccccc3)CC2)nc2ccsc2c1=O | 16.2
CS(=O)(=O)c1ccc2nc(NC(=O)c3ccco3)sc2c1 | -65.5
Cc1cccn2c(=O)c3cc(C(=O)N4CCN(c5ccccc5)CC4)n(C)c3nc12 | 8.9
NC(=O)NC1CCCc2c1[nH]c1ccc(Cl)cc21 (configuration not stated) | 9.7
CCOc1ccc(NC(=O)c2ccccc2OC)cc1 | -49.0
